Measurements: ChEMBL document CHEMBL2417493, “Novel cycloalkylthiophene-imine derivatives bearing benzothiazole scaffold: synthesis, characterization and antiviral activity evaluation” (Bioorg Med Chem Lett, 2013)
Values after ≈ are worked out from the molar mass of the structure shown. Active and inactive are the calls of the source. No cut-off for these calls is given here.

How the values were obtained:
unidentified adenovirus [1] = assay: Antiviral activity against Adenovirus type 7 infected in human HeLa cells assessed as inhibition of virus-induced cytopathogenicity after 48 hrs by crystal violet staining method; type: functional, organism-based
Outline: (§1)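 Virus–cell pairings were EV71 in RD, CVB5 in HepG2, ADV7 in HeLa and influenza A H1N1 in MDCK. Compounds were added […], and total infectivity was read by crystal violet staining. EC50 is the concentration reducing viral replication by 50%. Values are mean SD of three independent experiments.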

Enterovirus [2] = assay: Antiviral activity against Enterovirus 71 infected in human rhabdomyosarcoma cells assessed as inhibition of virus-induced cytopathogenicity after 48 hrs by crystal violet staining method; type: functional, organism-based; outline: as §1
Coxsackievirus B5 [3] = assay: Antiviral activity against Coxsackievirus B5 infected in human HepG2 cells assessed as inhibition of virus-induced cytopathogenicity at 32 ug/ml after 48 hrs by crystal violet staining method; type: functional
Outline: (§2)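 Single-concentration screen with these pairings: RD/EV71, HepG2/CVB5, HeLa/ADV7, MDCK/H1N1. Cells were infected and kept 48 h in the presence of compound at one fixed concentration; some EV71 tests used the lower level. Inhibition of virus proliferation was read by crystal violet staining.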

[4] = Cytotoxicity against human HeLa cells after 72 hrs by MTT assay; type: cell-based
Outline: (§3)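 MTT assay on RD (rhabdomyosarcoma), HepG2 and HeLa cell lines. CC50 is the concentration that cut cell viability by 50% relative to 0.1% DMSO-treated mock-control cells. Values are mean and SD of three independent experiments.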

Influenza A virus [5] = assay: Antiviral activity against influenza A virus H1N1 infected in dog MDCK cells assessed as inhibition of virus-induced cytopathogenicity after 48 hrs by crystal violet staining method; type: functional, organism-based; outline: as §1
unidentified adenovirus [6] = assay: Antiviral activity against Adenovirus type 7 infected in human HeLa cells assessed as inhibition of virus-induced cytopathogenicity at 32 ug/ml after 48 hrs by crystal violet staining method; type: functional; outline: as §2
[7] = Cytotoxicity against human rhabdomyosarcoma cells after 72 hrs by MTT assay; type: cell-based, Rhabdomyosarcoma cell; outline: as §3
Influenza A virus [8] = assay: Antiviral activity against influenza A virus H1N1 infected in dog MDCK cells assessed as inhibition of virus-induced cytopathogenicity at 32 ug/ml after 48 hrs by crystal violet staining method; type: functional, organism-based; outline: as §2
Enterovirus [9] = assay: Antiviral activity against Enterovirus 71 infected in human rhabdomyosarcoma cells assessed as inhibition of virus-induced cytopathogenicity at 32 ug/ml after 48 hrs by crystal violet staining method; type: functional; outline: as §2
[10] = Cytotoxicity against human HepG2 cells after 72 hrs by MTT assay; type: cell-based; outline: as §3
Coxsackievirus B5 [11] = assay: Antiviral activity against Coxsackievirus B5 infected in human HepG2 cells assessed as inhibition of virus-induced cytopathogenicity after 48 hrs by crystal violet staining method; type: functional, organism-based; outline: as §1
[12] = Selectivity index, ratio of CC50 for human HepG2 cells to EC50 for Coxsackievirus B5 infected in human HepG2 cells; type: toxicity, cell-based; settings: read-out: Ratio CC50/EC50
Outline: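 Antiviral pairings were EV71 in RD cells, CVB5 in HepG2 cells and ADV7 in HeLa cells. Compounds were added […], and total infectivity was read by crystal violet staining. EC50 is the concentration that cut viral replication by 50%. CC50 came from MTT relative to 0.1% DMSO mock control. SI = CC50/EC50. Data are from three independent experiments.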

Q: For `FC(F)(F)c1ccc(/C=N/c2sc3c(c2-c2nc4ccccc4s2)CCCC3)cc1`, which “inhibition (INH)” value (unidentified adenovirus [1]) is on record?
A: <50%

Q: And the “inhibition (INH)” value (Enterovirus [2])?
A: <50%

Q: What about the inhibition (Coxsackievirus B5 [3]) of the same compound?
A: Active

Q: And the CC50 at 72 h [4]?
A: 368 mg/L (≈ 833 µM)

Q: What about the “inhibition (INH)” value (Influenza A virus [5]) of the same compound?
A: <50%

Q: And the inhibition (unidentified adenovirus [6])?
A: Active

Q: What about the CC50 at 72 h [7] of the same compound?
A: 250 mg/L (≈ 566 µM)

Q: And the inhibition (Influenza A virus [8])?
A: Active

Q: And the inhibition (Enterovirus [9])?
A: Active

Q: And the CC50 at 72 h [10]?
A: 361 mg/L (≈ 816 µM)

Q: And the “inhibition (INH)” value (Coxsackievirus B5 [11])?
A: <50%

Q: Which “inhibition (INH)” value (unidentified adenovirus [1]) does the source give for `Clc1ccccc1/C=N/c1sc2c(c1-c1nc3ccccc3s1)CCCC2` here?
A: <50%

Q: What about the “inhibition (INH)” value (Enterovirus [2]) of the same compound?
A: <50%

Q: And the inhibition (Coxsackievirus B5 [3])?
A: Active

Q: And the CC50 at 72 h [4]?
A: 407 mg/L (≈ 996 µM)

Q: What about the “inhibition (INH)” value (Influenza A virus [5]) of the same compound?
A: <50%

Q: And the inhibition (unidentified adenovirus [6])?
A: Active

Q: What about the CC50 at 72 h [7] of the same compound?
A: 332 mg/L (≈ 811 µM)

Q: What about the inhibition (Influenza A virus [8]) of the same compound?
A: Active

Q: And the inhibition (Enterovirus [9])?
A: Active

Q: And the CC50 at 72 h [10]?
A: 370 mg/L (≈ 904 µM)

Q: And the “inhibition (INH)” value (Coxsackievirus B5 [11])?
A: <50%

Q: Which results are given for `Fc1ccccc1/C=N/c1sc2c(c1-c1nc3ccccc3s1)CCCC2`?
A: inhibition (INH) (unidentified adenovirus [1]): <50%; inhibition (INH) (Enterovirus [2]): <50%; inhibition (Coxsackievirus B5 [3]): Active; CC50 at 72 h [4]: 426 mg/L (≈ 1090 µM); inhibition (INH) (Influenza A virus [5]): <50%; inhibition (unidentified adenovirus [6]): Active; CC50 at 72 h [7]: 319 mg/L (≈ 812 µM); inhibition (Influenza A virus [8]): Active; inhibition (Enterovirus [9]): Active; CC50 at 72 h [10]: 398 mg/L (≈ 1010 µM); inhibition (INH) (Coxsackievirus B5 [11]): <50%

Q: What does the source list for `Clc1ccc(/C=N/c2sc3c(c2-c2nc4ccccc4s2)CCCC3)cc1`?
A: inhibition (INH) (unidentified adenovirus [1]): <50%; inhibition (INH) (Enterovirus [2]): <50%; inhibition (Coxsackievirus B5 [3]): Active; CC50 at 72 h [4]: 431 mg/L (≈ 1050 µM); inhibition (INH) (Influenza A virus [5]): <50%; inhibition (unidentified adenovirus [6]): Active; CC50 at 72 h [7]: 367 mg/L (≈ 898 µM); inhibition (Influenza A virus [8]): Active; inhibition (Enterovirus [9]): Active; CC50 at 72 h [10]: 397 mg/L (≈ 970 µM); inhibition (INH) (Coxsackievirus B5 [11]): <50%

Q: What does the source list for `C(=N\c1sc2c(c1-c1nc3ccccc3s1)CCC2)/c1ccc2c(c1)OCO2`?
A: inhibition (INH) (unidentified adenovirus [1]): <50%; inhibition (INH) (Enterovirus [2]): <50%; inhibition (Coxsackievirus B5 [3]): Active; CC50 at 72 h [4]: 449 mg/L (≈ 1110 µM); inhibition (INH) (Influenza A virus [5]): <50%; inhibition (unidentified adenovirus [6]): Active; CC50 at 72 h [7]: 310 mg/L (≈ 766 µM); inhibition (Influenza A virus [8]): Active; inhibition (Enterovirus [9]): Active; CC50 at 72 h [10]: 356 mg/L (≈ 881 µM); inhibition (INH) (Coxsackievirus B5 [11]): <50%

Q: What does the source list for `Fc1ccccc1/C=N/c1sc2c(c1-c1nc3ccccc3s1)CCC2`?
A: inhibition (INH) (unidentified adenovirus [1]): <50%; inhibition (INH) (Enterovirus [2]): <50%; inhibition (Coxsackievirus B5 [3]): Active; CC50 at 72 h [4]: 355 mg/L (≈ 938 µM); inhibition (INH) (Influenza A virus [5]): <50%; inhibition (unidentified adenovirus [6]): Active; CC50 at 72 h [7]: 270 mg/L (≈ 713 µM); inhibition (Influenza A virus [8]): Active; inhibition (Enterovirus [9]): Active; CC50 at 72 h [10]: 394 mg/L (≈ 1040 µM); inhibition (INH) (Coxsackievirus B5 [11]): <50%

Q: For `Clc1ccc(/C=N/c2sc3c(c2-c2nc4ccccc4s2)CCCC3)c(Cl)c1`, which “inhibition (INH)” value (unidentified adenovirus [1]) is on record?
A: <50%

Q: What about the “inhibition (INH)” value (Enterovirus [2]) of the same compound?
A: <50%

Q: And the inhibition (Coxsackievirus B5 [3])?
A: Active

Q: And the CC50 at 72 h [4]?
A: 542 mg/L (≈ 1220 µM)

Q: What about the “inhibition (INH)” value (Influenza A virus [5]) of the same compound?
A: <50%

Q: What about the inhibition (unidentified adenovirus [6]) of the same compound?
A: Active

Q: And the CC50 at 72 h [7]?
A: 56.6 mg/L (≈ 128 µM)

Q: What about the inhibition (Influenza A virus [8]) of the same compound?
A: Active

Q: And the inhibition (Enterovirus [9])?
A: Active

Q: What about the CC50 at 72 h [10] of the same compound?
A: 384 mg/L (≈ 865 µM)

Q: What about the “inhibition (INH)” value (Coxsackievirus B5 [11]) of the same compound?
A: <50%

Q: With `O=[N+]([O-])c1ccc(/C=N/c2sc3c(c2-c2nc4ccccc4s2)CCCC3)cc1` as the compound, how does the “inhibition (INH)” value (unidentified adenovirus [1]) read?
A: <50%

Q: What about the “inhibition (INH)” value (Enterovirus [2]) of the same compound?
A: <50%

Q: What about the inhibition (Coxsackievirus B5 [3]) of the same compound?
A: Active

Q: What about the CC50 at 72 h [4] of the same compound?
A: 357 mg/L (≈ 850 µM)

Q: And the “inhibition (INH)” value (Influenza A virus [5])?
A: <50%

Q: What about the inhibition (unidentified adenovirus [6]) of the same compound?
A: Active

Q: And the CC50 at 72 h [7]?
A: 316 mg/L (≈ 754 µM)

Q: And the inhibition (Influenza A virus [8])?
A: Active

Q: What about the inhibition (Enterovirus [9]) of the same compound?
A: Active

Q: And the CC50 at 72 h [10]?
A: 454 mg/L (≈ 1080 µM)

Q: What about the “inhibition (INH)” value (Coxsackievirus B5 [11]) of the same compound?
A: <50%

Q: For `Fc1ccc(/C=N/c2sc3c(c2-c2nc4ccccc4s2)CCC3)cc1`, which “inhibition (INH)” value (unidentified adenovirus [1]) is on record?
A: <50%

Q: And the “inhibition (INH)” value (Enterovirus [2])?
A: <50%

Q: What about the inhibition (Coxsackievirus B5 [3]) of the same compound?
A: Active

Q: What about the CC50 at 72 h [4] of the same compound?
A: 372 mg/L (≈ 984 µM)

Q: And the “inhibition (INH)” value (Influenza A virus [5])?
A: <50%

Q: What about the selectivity ratio [12] of the same compound?
A: 19.4

Q: And the inhibition (unidentified adenovirus [6])?
A: Active

Q: And the CC50 at 72 h [7]?
A: 290 mg/L (≈ 765 µM)

Q: What about the inhibition (Influenza A virus [8]) of the same compound?
A: Active

Q: And the inhibition (Enterovirus [9])?
A: Active

Q: What about the CC50 at 72 h [10] of the same compound?
A: 302 mg/L (≈ 799 µM)

Q: And the EC50 (Coxsackievirus B5 [11]; Enterovirus B, HepG2, 48 h)?
A: 15.5 mg/L (≈ 41 µM)

Q: Which “inhibition (INH)” value (unidentified adenovirus [1]) does the source give for `Clc1ccc(/C=N/c2sc3c(c2-c2nc4ccccc4s2)CCC3)c(Cl)c1` here?
A: <50%

Q: What about the “inhibition (INH)” value (Enterovirus [2]) of the same compound?
A: <50%

Q: What about the inhibition (Coxsackievirus B5 [3]) of the same compound?
A: Active

Q: And the CC50 at 72 h [4]?
A: 345 mg/L (≈ 804 µM)

Q: And the “inhibition (INH)” value (Influenza A virus [5])?
A: <50%

Q: And the inhibition (unidentified adenovirus [6])?
A: Active

Q: And the CC50 at 72 h [7]?
A: 160 mg/L (≈ 372 µM)

Q: And the inhibition (Influenza A virus [8])?
A: Active

Q: And the inhibition (Enterovirus [9])?
A: Active

Q: What about the CC50 at 72 h [10] of the same compound?
A: 310 mg/L (≈ 722 µM)

Q: And the “inhibition (INH)” value (Coxsackievirus B5 [11])?
A: <50%
